Measurements as given in ChEMBL document CHEMBL1921792, “Synthesis and anticonvulsant activity of trans- and cis-2-(2,6-dimethylphenoxy)-N-(2- or 4-hydroxycyclohexyl)acetamides and their amine analogs” (Bioorg Med Chem, 2011).
Calls of active or inactive are those of the source. No cut-off for these calls is given here.

What was measured:
Mus musculus [1] = assay: Anticonvulsant activity in mouse assessed as protection against maximal electric shock-induced seizures at 100 mg/kg, ip after 4 hrs; type: functional, organism-based; parameters: dose 100 mg/kg
In short: (§1)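 Phase I maximal electroshock screen in mice. Compound given ip as a suspension in 0.5% methylcellulose at 30, 100 or 300 mg/kg, tested at 30 min and 4 h. Small groups (1–8); result is number protected/number tested.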

Mus musculus [2] = assay: Anticonvulsant activity in mouse assessed as protection against maximal electric shock-induced seizures at 30 mg/kg, ip after 0.5 hrs; type: functional, organism-based; parameters: dose 30 mg/kg; in short: as §1
Mus musculus [3] = assay: Anticonvulsant activity in mouse assessed as protection against maximal electric shock-induced seizures at 30 mg/kg, ip after 4 hrs; type: functional, organism-based; parameters: dose 30 mg/kg; in short: as §1
Mus musculus [4] = assay: Anticonvulsant activity in mouse assessed as protection against maximal electric shock-induced seizures at 300 mg/kg, ip after 0.5 hrs; type: functional, organism-based; parameters: dose 300 mg/kg; in short: as §1
Mus musculus [5] = assay: Anticonvulsant activity in mouse assessed as protection against maximal electric shock-induced seizures at 300 mg/kg, ip after 4 hrs; type: functional, organism-based; parameters: dose 300 mg/kg; in short: as §1
Mus musculus [6] = assay: Anticonvulsant activity against subcutaneous pentylenetetrazole-induced seizures in mouse at 30 mg/kg, ip after 0.5 hrs; type: functional, organism-based; parameters: dose 30 mg/kg
In short: (§2)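 Phase I screen in mice. Compound given ip as a suspension in 0.5% methylcellulose, read at 30 min and 4 h. Pentylenetetrazole 85 mg/kg in 0.9% NaCl was injected sc into the posterior midline and animals watched ≥30 min. Protection meant no clonic spasm lasting ≥5 s. Groups of 1–8 animals; result is protected/tested.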

Mus musculus [7] = assay: Anticonvulsant activity against subcutaneous pentylenetetrazole-induced seizures in mouse at 30 mg/kg, ip after 4 hrs; type: functional, organism-based; parameters: dose 30 mg/kg; in short: as §2
Mus musculus [8] = assay: Anticonvulsant activity against subcutaneous pentylenetetrazole-induced seizures in mouse at 100 mg/kg, ip after 4 hrs; type: functional, organism-based; parameters: dose 100 mg/kg; in short: as §2
Mus musculus [9] = assay: Anticonvulsant activity against subcutaneous pentylenetetrazole-induced seizures in mouse at 300 mg/kg, ip after 0.5 hrs; type: functional, organism-based; parameters: dose 300 mg/kg; in short: as §2
Mus musculus [10] = assay: Anticonvulsant activity against subcutaneous pentylenetetrazole-induced seizures in mouse at 300 mg/kg, ip after 4 hrs; type: functional, organism-based; parameters: dose 300 mg/kg; in short: as §2
Mus musculus [11] = assay: Neurotoxicity in mouse assessed as inability to maintain equilibrium on rotarod at 30 mg/kg, ip after 0.5 hrs by rotarod test; type: toxicity, organism-based; parameters: dose 30 mg/kg, route intraperitoneal; conditions: in vivo
In short: (§3)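 Drug given ip to mice as a suspension in 0.5% methylcellulose. At the stated time after dosing, each mouse was placed on a 1 inch knurled rod turning at 6 rpm. Neurotoxicity = inability to stay balanced at least 1 min in each of three trials. Scored as animals toxic/animals tested in small groups.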

Mus musculus [12] = assay: Neurotoxicity in mouse assessed as inability to maintain equilibrium on rotarod at 100 mg/kg, ip after 0.5 hrs by rotarod test; type: toxicity, organism-based; parameters: dose 100 mg/kg, route intraperitoneal; conditions: in vivo; in short: as §3
Mus musculus [13] = assay: Neurotoxicity in mouse assessed as inability to maintain equilibrium on rotarod at 300 mg/kg, ip after 0.5 hrs by rotarod test; type: toxicity, organism-based; parameters: dose 300 mg/kg, route intraperitoneal; conditions: in vivo; in short: as §3
Mus musculus [14] = assay: Neurotoxicity in mouse assessed as inability to maintain equilibrium on rotarod at 30 mg/kg, ip after 4 hrs by rotarod test; type: toxicity, organism-based; parameters: dose 30 mg/kg, route intraperitoneal; conditions: in vivo; in short: as §3
Mus musculus [15] = assay: Neurotoxicity in mouse assessed as inability to maintain equilibrium on rotarod at 100 mg/kg, ip after 4 hrs by rotarod test; type: toxicity, organism-based; parameters: dose 100 mg/kg, route intraperitoneal; conditions: in vivo; in short: as §3
Mus musculus [16] = assay: Neurotoxicity in mouse assessed as inability to maintain equilibrium on rotarod at 300 mg/kg, ip after 4 hrs by rotarod test; type: toxicity, organism-based; parameters: dose 300 mg/kg, route intraperitoneal; conditions: in vivo; in short: as §3
[17] = Neurotoxicity in ip dosed mouse assessed as inability to maintain equilibrium on rotarod by rotarod test; type: toxicity, organism-based; conditions: in vivo
In short: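 Mice dosed ip with a suspension in 0.5% methylcellulose, then placed on a 1 inch knurled plastic rod rotating at 6 rpm. Toxicity = failure to keep equilibrium for at least 1 min in each of three trials.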

Mus musculus [18] = assay: Anticonvulsant activity in ip dosed mouse assessed as protection against maximal electric shock-induced seizures; type: functional; conditions: Mus musculus, ip; read-out: ED50
Mus musculus [19] = species on record: Mus musculus; assay: Protective index, ratio of TD50 for neurotoxicity in mouse to ED50 for inhibition of maximal electroshock-induced seizures in mouse; type: functional
Rattus norvegicus [20] = assay: Neurotoxicity in rat assessed as neurological deficit at 30 mg/kg, po after 0.25 hrs […]; type: toxicity, organism-based; parameters: dose 30 mg/kg, route oral; conditions: in vivo
In short: (§4)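 Rats given the compound, suspended in 0.5% methylcellulose, by the stated route and dose. Neurological deficit was recorded at the listed times as ataxia and loss of placing response and muscle tone. Reported as number of rats showing toxicity/number tested.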

Rattus norvegicus [21] = assay: Neurotoxicity in rat assessed as neurological deficit at 30 mg/kg, po after 0.5 hrs […]; type: toxicity, organism-based; parameters: dose 30 mg/kg, route oral; conditions: in vivo; in short: as §4
Rattus norvegicus [22] = assay: Neurotoxicity in rat assessed as neurological deficit at 30 mg/kg, po after 1 hr […]; type: toxicity, organism-based; parameters: dose 30 mg/kg, route oral; conditions: in vivo; in short: as §4
Rattus norvegicus [23] = assay: Neurotoxicity in rat assessed as neurological deficit at 30 mg/kg, po after 2 hrs […]; type: toxicity, organism-based; parameters: dose 30 mg/kg, route oral; conditions: in vivo; in short: as §4
Rattus norvegicus [24] = assay: Neurotoxicity in rat assessed as neurological deficit at 30 mg/kg, po after 4 hrs by rotarod test; type: toxicity, organism-based; parameters: dose 30 mg/kg, route oral; conditions: in vivo; in short: as §4
Mus musculus [25] = assay: Anticonvulsant activity in mouse assessed as protection against maximal electric shock-induced seizures at 90 mg/kg, ip after 0.25 hrs; type: functional, organism-based; parameters: dose 90 mg/kg
In short: (§5)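 Time-to-peak-effect assay: MES protection read at 0.25–4 h after dosing. Mice ip (60–130 mg/kg), rats po (15 or 30 mg/kg) or ip (30 mg/kg). Groups of 4–8; result is protected/tested.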

Mus musculus [26] = assay: Anticonvulsant activity in mouse assessed as protection against maximal electric shock-induced seizures at 90 mg/kg, ip after 0.5 hrs; type: functional, organism-based; parameters: dose 90 mg/kg; in short: as §5
Mus musculus [27] = assay: Anticonvulsant activity in mouse assessed as protection against maximal electric shock-induced seizures at 90 mg/kg, ip after 1 hr; type: functional, organism-based; parameters: dose 90 mg/kg; in short: as §5
Mus musculus [28] = assay: Anticonvulsant activity in mouse assessed as protection against maximal electric shock-induced seizures at 90 mg/kg, ip after 4 hrs; type: functional, organism-based; parameters: dose 90 mg/kg; in short: as §5
Mus musculus [29] = assay: Neurotoxicity in mouse assessed as inability to maintain equilibrium on rotarod at 90 mg/kg, ip after 24 hrs using rotarod test; type: toxicity, organism-based; parameters: dose 90 mg/kg, route intraperitoneal; conditions: in vivo; in short: as §3
Mus musculus [30] = assay: Anticonvulsant activity in mouse assessed as protection against maximal electric shock-induced seizures at 70 mg/kg, ip after 0.5 hrs; type: functional, organism-based; parameters: dose 70 mg/kg; in short: as §5
Mus musculus [31] = assay: Anticonvulsant activity in mouse assessed as protection against maximal electric shock-induced seizures at 70 mg/kg, ip after 1 hr; type: functional, organism-based; parameters: dose 70 mg/kg; in short: as §5
Mus musculus [32] = assay: Anticonvulsant activity in mouse assessed as protection against maximal electric shock-induced seizures at 70 mg/kg, ip after 2 hrs; type: functional, organism-based; parameters: dose 70 mg/kg; in short: as §5
Mus musculus [33] = assay: Anticonvulsant activity in mouse assessed as protection against maximal electric shock-induced seizures at 60 mg/kg, ip after 0.25 hrs; type: functional, organism-based; parameters: dose 60 mg/kg; in short: as §5
Mus musculus [34] = assay: Anticonvulsant activity in ip dosed mouse assessed as time to show peak effect of protection against maximal electric shock-induced seizures; type: functional; in short: as §5

With `Cc1cccc(C)c1OCC(=O)N[C@H]1CCCC[C@@H]1O.O=C(O)C(O)C(O)C(=O)O` the Activity (Mus musculus [1]) was “inactive”, the Activity (Mus musculus [2]) was “inactive” and the Activity (Mus musculus [3]) was “inactive”. For the same compound, the Activity (Mus musculus [4]) was “Active”, the Activity (Mus musculus [5]) was “inactive” and the Activity (Mus musculus [6]) was “inactive”. For the same compound, the Activity (Mus musculus [7]) was “inactive”, the Activity (Mus musculus [8]) was “inactive” and the Activity (Mus musculus [9]) was “inactive”. For the same compound, the Activity (Mus musculus [10]) was “inactive”, the Activity (Mus musculus [11]) was “Non-toxic” and the Activity (Mus musculus [12]) was “Non-toxic”. For the same compound, the Activity (Mus musculus [13]) was “Non-toxic”, the Activity (Mus musculus [14]) was “Non-toxic” and the Activity (Mus musculus [15]) was “Non-toxic”. For the same compound, the Activity (Mus musculus [16]) was “Non-toxic”, the TD50 [17] was 68.7 mg/kg and the ED50 (Mus musculus [18]) was 35.5 mg/kg. For the same compound, the “Ratio TD50/ED50” value (Mus musculus [19]) was 1.937, the Activity (Rattus norvegicus [20]) was “Non-toxic” and the Activity (Rattus norvegicus [21]) was “Non-toxic”. The Activity (Rattus norvegicus [22]) was “Non-toxic”, the Activity (Rattus norvegicus [23]) was “Non-toxic” and the Activity (Rattus norvegicus [24]) was “Non-toxic”. For the same compound, the Activity (Mus musculus [25]) was “Active”, the Activity (Mus musculus [26]) was “Active” and the Activity (Mus musculus [27]) was “inactive”. For the same compound, the Activity (Mus musculus [28]) was “inactive”, the Activity (Mus musculus [29]) was “Non-toxic” and the Activity (Mus musculus [30]) was “inactive”. The Activity (Mus musculus [31]) was “inactive”, the Activity (Mus musculus [32]) was “inactive” and the Activity (Mus musculus [33]) was “Active”. The Time (Mus musculus [34]) was 0.25 h.
